Screens (PubChem)
SENP6 block – SENP6 protease inhibition | Q9GZR1 | 330,000 tested, 1.8% active | inhibition, % at 10 µM | AID 2599 | Recombinant SENP6 catalytic domain, aminoluciferin luminescence;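 active = inhibition above about 50% at the single tested dose, limit read from the data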
SENP1 FRET inh – blocks the human SENP1 SUMO protease catalytic domain | recombinant SENP1 catalytic domain, CyPet-SUMO1-YPet FRET cleavage | Q9P0U3 | inhibition, % at 10 µM | 360,000 tested, 0.21% active;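 active = inhibition at least 30% at 10 µM, raw YFP signal under a set limit, fluorescence ratio 0.5 to 1.5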
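Assay system: hSENP1 catalytic domain, recombinant. Amount: SENP1 enzyme, 20 pM final. Schedule: 50 min reaction, RT, dark. Technique: FRET, CFP and YFP emission. Control set: no-enzyme wells low, DMSO-plus-enzyme wells high control.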
CendR NRP1 mod – modulators of CendR peptide binding to human neuropilin-1 | 360,000 tested, 0.85% active | FAM-RPARPAR peptide binding to NRP-1, fluorescence polarization | inhibition, % at 25 µM | AID 602438;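 active = inhibition or corrected inhibition above about 18%, plus a signal ratio from 0.5 to 1.5, limit read from the data, passing the limit was not always enough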
Target sequence (O14786 whole entry, looked up): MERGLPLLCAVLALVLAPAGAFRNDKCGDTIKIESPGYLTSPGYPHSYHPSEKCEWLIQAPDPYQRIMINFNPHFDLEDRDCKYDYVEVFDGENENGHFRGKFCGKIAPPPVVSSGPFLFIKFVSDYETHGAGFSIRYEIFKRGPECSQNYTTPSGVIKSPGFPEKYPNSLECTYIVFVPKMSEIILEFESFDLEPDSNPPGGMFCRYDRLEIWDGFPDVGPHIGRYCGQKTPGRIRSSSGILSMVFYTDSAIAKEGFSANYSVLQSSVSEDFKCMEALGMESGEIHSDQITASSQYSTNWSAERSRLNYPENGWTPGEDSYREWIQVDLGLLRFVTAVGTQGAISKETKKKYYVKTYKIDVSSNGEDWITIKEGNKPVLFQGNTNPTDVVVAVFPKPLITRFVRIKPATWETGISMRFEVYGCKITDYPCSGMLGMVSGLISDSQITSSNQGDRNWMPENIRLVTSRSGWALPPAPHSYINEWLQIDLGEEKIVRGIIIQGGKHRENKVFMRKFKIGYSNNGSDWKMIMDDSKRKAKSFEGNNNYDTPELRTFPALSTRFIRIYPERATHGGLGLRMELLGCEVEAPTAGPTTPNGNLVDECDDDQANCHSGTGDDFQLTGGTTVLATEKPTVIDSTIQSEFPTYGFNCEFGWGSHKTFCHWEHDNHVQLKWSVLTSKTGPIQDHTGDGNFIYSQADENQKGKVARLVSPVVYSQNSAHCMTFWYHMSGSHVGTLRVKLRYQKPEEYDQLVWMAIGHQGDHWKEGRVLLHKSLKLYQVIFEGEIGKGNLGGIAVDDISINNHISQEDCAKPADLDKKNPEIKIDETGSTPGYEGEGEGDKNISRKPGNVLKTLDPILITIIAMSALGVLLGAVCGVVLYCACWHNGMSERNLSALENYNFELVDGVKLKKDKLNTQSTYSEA
SENP8 block-1 – blocks human SENP8 cleavage of Nedd8 substrate; recombinant SENP8, Nedd8 substrate fluorescence; Q96LD8; 360,000 tested, 0.64% active; inhibition, % at 20 µM; AID 602440; in the data active = inhibition mostly above about 40%, no sharp cut-off; inactive = mostly below about 27%
SENP8 block-2 – SENP8 protease inhibition | Q96LD8 | purified SENP8, Z-RLRGG-aminoluciferin cleavage, luminescence | inhibition, % at 10 µM | 330,000 tested, 1.2% active | AID 2540; in the data active = inhibition above about 50%
SENP7 inh – blocks the human protease SENP7; Q9BQF6; 330,000 tested, 1.5% active; recombinant SENP7, Z-RLRGG-aminoluciferin luminescence, 40 min; inhibition, % at 5 µM;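 active = inhibition above about 50% at the single test dose, limit read from the data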
SENP8 inh conf – SENP8 (human) inhibition, single concentration confirmation. shares compounds with SENP8 block-1. purified SENP8, Nedd8-AMC/pro-Nedd8 cleavage fluorescence, 30 min. inhibition, % at 25 µM. 1,400 tested, 15% active. AID 624319; in the data active = inhibition mostly above about 39%, no sharp cut-off; inactive = mostly below about 34%
Large screens that a line does not name were inactive (follow-up assays come after a bar, where shown). The list is not random: actives were taken first. Their share in the collection is about 3.3%.

Cc1ccc(NC(=O)C2(C)CCCN2C)cc1C (configuration not stated)	none (no result: SENP6 block, SENP8 block-2, SENP7 inh)
Cc1c(Cl)cccc1NC(=O)c1cccc(OC(F)F)c1	none
COc1ccc(OC)c(S(=O)(=O)Nc2cccc3c(O)cccc23)c1	SENP8 block-1 47.5 | SENP8 inh conf inactive
O=C1NC(=O)C2(CCCC2C(=O)O)N1 (configuration not stated)	none (no result: SENP6 block, SENP8 block-2, SENP7 inh)
COc1ccc(-c2noc(N(C)CC(=O)Nc3cccc(C(F)(F)F)c3)n2)cc1	SENP8 block-1 43 | SENP8 inh conf inactive
O=[N+]([O-])c1ccccc1C=NN1CCCCCC1	none (no result: SENP6 block, SENP8 block-2, SENP7 inh)
COc1ccc(C2C(C(C)=O)=C(O)C(=O)N2C)c(OC)c1 (configuration not stated)	SENP8 block-1 42 | SENP8 inh conf inactive
COc1ccc(/C(N)=N/OC(=O)c2ccc3ccccc3c2)cc1OC	none (no result: SENP6 block, SENP8 block-2, SENP7 inh)
Cc1nn(CC#N)c(=O)n1-c1ccc(C(C)C)cc1	SENP8 block-1 41 | SENP8 inh conf inactive
COc1cc(C(=O)Nc2ccccc2C2COC(=O)C2=N)cc(OC)c1OC (configuration not stated)	none
NS(=O)(=O)c1ccc(N/N=C/c2cn(-c3ccccc3)nc2-c2ccccc2)c([N+](=O)[O-])c1	SENP8 block-1 54 | SENP8 inh conf inactive
COc1cc(O)c(NC(C)=O)c2nonc12	SENP8 block-1 59.8 | SENP8 inh conf inactive
Cc1ccc(C(=O)c2coc3cc([N+](=O)[O-])c(O)c([N+](=O)[O-])c23)cc1	SENP8 block-1 47 | SENP8 inh conf inactive
CN(C)c1ccc2nsnc2c1[N+](=O)[O-]	SENP8 block-1 43 | SENP8 inh conf inactive
CCCn1c2ccc(F)cc2c2nnc(NN)nc21	SENP8 block-1 70 | SENP8 inh conf inactive
CN1OC[C@@H]2CN(Cc3ccc4c(c3)OCO4)[C@H](c3ccc(N4CCCCC4)cc3)C[C@@H]21	none (no result: SENP6 block, SENP8 block-2, SENP7 inh)
Cc1ccoc1C(=O)NCCCNC(=O)c1occc1C	SENP8 block-1 61.9 | SENP8 inh conf 81.5
Cc1cccc(C)c1C(O)c1ncc(-c2cccc(F)c2)[nH]1 (configuration not stated)	none (no result: SENP6 block, SENP8 block-2, SENP7 inh)
O=C(OCC(=O)N1CCCC1)c1cccs1	SENP8 block-1 48 | SENP8 inh conf inactive
COc1ccc(CNC(=O)[C@H](C)N2C(=O)N3CCc4c([nH]c5ccccc45)[C@@]3(C)C2=O)cc1OC	SENP8 block-1 51 | SENP8 inh conf inactive
CCOC(=O)C1(CC2CCCCO2)CCN(Cc2cn[nH]c2-c2cccc(F)c2)CC1 (configuration not stated)	SENP8 block-1 45 | SENP8 inh conf inactive
OCCNCc1cc(Br)ccc1OCc1ccc(Cl)cc1Cl	SENP8 block-1 41.6 (no result: SENP6 block, SENP8 block-2, SENP7 inh) | SENP8 inh conf inactive
c1ccc(-c2noc(-c3ccccc3-c3ccccc3)n2)cc1	none
CCOC(=O)CC(=O)Nc1ccc(C)cc1	SENP8 block-1 40 | SENP8 inh conf inactive
Cc1ccc(CNC(=O)Cn2ccc(NC(=O)OCc3ccccc3)nc2=O)o1	none
COC(=O)C[C@H]1CC[C@@H](NC(=O)c2ccncc2)[C@@H](CO)O1	none (no result: SENP6 block, SENP8 block-2, SENP7 inh)
CC1(C(=O)NS(=O)(=O)c2ccc(Br)cc2)CCN1C(=O)C1CCCCC1 (configuration not stated)	none (no result: SENP6 block, SENP8 block-2, SENP7 inh)
CC1=C(C(=O)N2CCCCCC2)CC(CC(=O)NC(c2ccccc2)c2ccccc2)C(=O)N1CCC1=CCCCC1 (configuration not stated)	none (no result: SENP6 block, SENP8 block-2, SENP7 inh)
CCOc1ccccc1CN1[C@@H](c2ccc(OC)cc2)CC(C(=O)OC)(C(=O)OC)[C@H]1c1ccccc1	none (no result: SENP6 block, SENP8 block-2, SENP7 inh)
CC(C)[C@H](NC(=O)N1c2ccccc2NC(=O)[C@@H]1C(C)C)C(=O)N1CCC(C(=O)O)CC1	SENP8 block-1 45 | SENP8 inh conf inactive
CC1=NCCN1S(=O)(=O)c1cc(Cl)ccc1Cl	SENP8 block-1 47.7 | SENP8 inh conf inactive
C1CCN(c2nc3nonc3nc2NCC2CCOCC2)CC1	SENP8 block-1 43.5 | SENP8 inh conf inactive
NC(Cc1ccc(Cl)cc1)c1csc(Nc2ccc(C(=O)NCCCO)cn2)n1 (configuration not stated)	none (no result: SENP6 block, SENP8 block-2, SENP7 inh)
O=C(O)c1ccc(N/N=C/C=C/c2ccc([N+](=O)[O-])o2)cc1	SENP1 FRET inh 78, SENP8 block-1 45 | SENP8 inh conf inactive
COCCCN1C(=O)C(=O)/C(=C(/O)c2ccc(OCC(C)C)cc2)C1c1cccnc1 (configuration not stated)	none
Cc1ccc(NNC(=O)c2c(C)noc2C)cc1Cl	SENP8 block-1 53.7 | SENP8 inh conf inactive
COc1cc(OC)c(C(=O)Oc2ccc3c(c2)OCO3)cc1OC	none
